CHRM4 antagonist: human M4 muscarinic receptor antagonists, primary screen, CHO cells, Fluo-8 calcium fluorescence; Muscarinic acetylcholine receptor M4 (Homo sapiens), P08173; CHO-hM4 cells, ACh EC80; inhibition, % at 3 µM; 360,000 compounds, 0.73% hits;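 active means inhibition above its plate's cutoff, the mean inhibition of sample wells plus 3 SD, cut at about 27% in these data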;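 further: 0% = acetylcholine EC80 with DMSO and 100% = DMSO without agonist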
Target sequence (P08173 whole entry, looked up): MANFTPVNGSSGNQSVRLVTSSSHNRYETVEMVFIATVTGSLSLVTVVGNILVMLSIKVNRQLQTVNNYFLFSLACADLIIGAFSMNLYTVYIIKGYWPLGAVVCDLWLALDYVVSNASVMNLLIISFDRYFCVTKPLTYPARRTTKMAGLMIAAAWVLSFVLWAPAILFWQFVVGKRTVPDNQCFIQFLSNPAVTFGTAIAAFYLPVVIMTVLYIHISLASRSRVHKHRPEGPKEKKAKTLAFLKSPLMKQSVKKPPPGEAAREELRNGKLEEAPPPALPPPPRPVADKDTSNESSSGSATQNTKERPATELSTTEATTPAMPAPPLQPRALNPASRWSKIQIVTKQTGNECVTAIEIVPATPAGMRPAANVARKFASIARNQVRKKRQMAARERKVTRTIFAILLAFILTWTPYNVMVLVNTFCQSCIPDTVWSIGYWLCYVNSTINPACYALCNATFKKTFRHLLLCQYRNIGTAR
M5 antag: human M5 muscarinic receptor antagonists, primary screen, CHO cells, Fluo-8 calcium fluorescence | Muscarinic acetylcholine receptor M5 (Homo sapiens), P08912 | inhibition, % at 3 µM | AID 624040, 2012 | 360,000 compounds, 0.59% hits | CHO-hM5 cells, ACh EC80;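 active means inhibition above a per-plate cutoff, the mean of that plate's test compounds plus 3 SD, cut at about 27% in these data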;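 further: 0% = acetylcholine EC80 with DMSO and 100% = DMSO without agonist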
CHRM4 agonist: human M4 muscarinic receptor agonists, primary screen, CHO-K1 cells, Fluo-8 calcium fluorescence. Muscarinic acetylcholine receptor M4 (Homo sapiens), P08173. CHO-K1 hM4/Gqi5; vehicle 0%, full acetylcholine response 100%. AID 624127, 2012. 360,000 compounds, 0.14% hits. activation, % at 3 µM;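 active means activation above the run mean over all test wells plus 3 SD, cut at about 32% in these data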;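 further: peak over basal fluorescence ratio per well then scaled between controls; 0% = DMSO wells and 100% = acetylcholine at EC100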
M5 ag: human M5 muscarinic receptor agonists, primary screen, CHO-K1 cells, Fluo-8 calcium fluorescence. Muscarinic acetylcholine receptor M5 (Homo sapiens), P08912. AID 624037, 2012. 360,000 compounds, 0.19% hits. CHO-K1 hM5 cells; 0% DMSO wells, 100% maximal acetylcholine response. activation, % at 3 µM;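 active means activation above the run's mean over test compounds plus 3 SD, cut at about 23% in these data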;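 further: signal is peak over basal fluorescence ratio across the kinetic read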
M4 PAM: human M4 muscarinic receptor positive allosteric modulators, primary screen, CHO-K1 cells, Fluo-8 calcium fluorescence | Muscarinic acetylcholine receptor M4 (Homo sapiens), P08173 | activation, % at 3 µM | CHO-K1 hM4/Gqi5, ACh EC20; 0% = ACh EC20, 100% = maximal ACh | 360,000 compounds, 0.4% hits | AID 624126, 2012;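 active means activation above its plate's cutoff, the mean activation of sample wells plus 3 SD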
M5 PAM: human M5 muscarinic receptor positive allosteric modulators, primary screen, CHO-K1 cells, Fluo-8 calcium fluorescence | CHO-K1 hM5, ACh EC20 PAM; 0% = ACh EC20, 100% = ACh EC100 | activation, % at 3 µM | 360,000 compounds, 0.3% hits;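 active means activation above the run cutoff, the mean activation of all test compounds plus 3 SD, cut at about 18% in these data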
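Measured by: Fluo-8 calcium fluorescence; material: human M5 receptor in CHO-K1 cells; schedule: Post-acetylcholine fluorescence recording 140 s; benchmarks: low control EC20 acetylcholine (0%), high control EC100 acetylcholine (100%); read-out: Max/basal fluorescence ratio as % of EC20–EC100 ACh window; compound: single dose, 3 µM nominal final test concentration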
* marks the source's active call; other numbers are inactive results. Sampled rows, rich in hits. Any-hit rate of the full collection: about 1.9%.

SMILES | CHRM4 antagonist | M5 antag | CHRM4 agonist | M5 ag | M4 PAM | M5 PAM
CCC[N+]1(CC#CCC(c2ccccc2)c2ccccc2)CCCCC1 | 27* | 14 | 1 | -5 | -18 | -15
O=S(=O)(NC1CCCC1)c1ccc(S(=O)(=O)N2CCc3ccccc32)cc1 | 29* | 29* | 22 | 8 | -16 | -15
Cc1oc(-c2ccccc2Cl)nc1CS(=O)CC(=O)NCc1ccc2c(c1)OCO2 (stereo not drawn) | -10 | -26 | 2 | -1 | 3 | 23*
O=C(/C(=C\c1ccccc1)c1nc2ccccc2[nH]1)c1ccc(Cl)cc1 | -13 | 0 | 2 | -2 | 0 | -4
CC(Oc1ccc(Cl)cc1Cl)C(=O)NNC(=O)c1ccncc1 (stereo not drawn) | -11 | 8 | 2 | -1 | 0 | 4
CNC(=O)c1cc(C(=O)c2ccc(C(F)(F)F)cc2F)c[nH]1 | 5 | 9 | 2 | 0 | 5 | -4
CCCOc1ccc(C(O)(CCC)CCN2CCCCC2)cc1 (stereo not drawn) | 21 | 21 | 3 | -8 | -20 | -24
CC1CC(=O)c2ccccc2C1C (stereo not drawn) | 1 | 7 | 0 | 3 | -2 | -6
COc1ccc(CNC[C@@H](CCCCN(C)Cc2ccc(OC)cc2)N2C[C@H](c3ccccc3)N(CCc3ccc(Cl)c(Cl)c3)C(=O)C2=O)cc1 | 21 | 14 | 60* | -3 | 3 | -3
CCOc1ccc(NC(=O)CCC(=O)NNC(=O)COc2ccc(C)cc2)cc1 | 1 | 30* | 11 | -2 | -3 | -16
N#CC(C#N)=C1C=CC=CN1/C(=C\c1ccco1)C(=O)c1ccc(-c2ccccc2)cc1 | 27* | 9 | 4 | -4 | -9 | -3
O=C(CC[C@H]1O[C@@H](n2ccc(=O)[nH]c2=O)[C@H](O)[C@@H]1O)N1CCN(c2ccccn2)CC1 | -16 | -6 | 1 | 3 | 21* | 7
CN(Cc1ccccc1)C(=O)c1cccc(NC(=O)Cc2ccc(NC(=O)C3CCCN(C(=O)C4CCCC4)C3)cc2)c1 (stereo not drawn) | 2 | 0 | 0 | -3 | -3 | -4
O=C(Nc1cccc(Cl)c1)Nc1nc(-c2ccc(Cl)cc2)cs1 | 24 | 23 | 10 | 5 | 0 | -15
CC(OC(=O)/C(C#N)=C/c1ccc(N(C)C)cc1)C(=O)N(C)Cc1ccccc1 (stereo not drawn) | 6 | 12 | 19 | 32* | -13 | -11
CCN(CC)C1CCN(C(=O)c2cc(COc3cccc4cccnc34)on2)C1 (stereo not drawn) | 38* | 9 | 1 | -8 | -25 | -4
O=C(NCc1cccc(C(F)(F)F)c1)c1ccc2sc(C3=C[C@@H](O)[C@@H](O)[C@@H](CO)O3)nc2c1 | -13 | -4 | 0 | 1 | -2 | 3
OC(COCc1ccc2c(c1)OCO2)CN1CCCCC1 (stereo not drawn) | -13 | 0 | 0 | -3 | 4 | 6
Cc1cc(NC(=O)CSc2nnc(COc3cccc(C)c3C)n2Cc2ccco2)no1 | -7 | -5 | 1 | 2 | 29* | 4
Cc1ccccc1N1CC(=O)N(c2ccccc2C)CC1=O | 9 | -8 | 2 | -2 | 20* | -5
Cc1ccc(S(=O)(=O)N2CCOC2CNC(=O)C(=O)NCCCN2CCOCC2)cc1 (stereo not drawn) | -6 | -13 | 0 | -6 | 8 | 14
COc1ccc(CCNC(=O)COC(=O)c2cc(S(=O)(=O)NCc3ccccc3)ccc2O)cc1OC | 19 | -14 | 2 | 2 | 32* | 7
O=C(N/C(=C/c1cccc([N+](=O)[O-])c1)C(=O)N1CCCCCC1)c1cccs1 | -6 | -2 | 1 | 0 | 8 | 0
CC1=NN(C(=O)COc2ccc(C)c(C)c2)C(O)(c2ccc(Cl)cc2)C1 (stereo not drawn) | -5 | 3 | 3 | 0 | 22* | 4
COc1cccc(CN(C)C(=O)c2cc(-c3ccc(F)cc3)nc3ccccc23)c1 | 16 | 2 | 14 | 2 | -9 | -7
SMILES | CHRM4 antagonist | M5 antag | CHRM4 agonist | M5 ag | M4 PAM | M5 PAM
Cc1cccc(C(=O)Nc2ccccc2C(=O)OCC(=O)Nc2ccc(C#N)cc2)c1 | 14 | 28* | 10 | 0 | -14 | -16
CC(C)(C)CN1CCC(Oc2cccc(C(=O)N3CCNC(=O)C3(C)C)c2)CC1 | 24 | 31* | 1 | -11 | -14 | -10
Cc1noc(C)c1NC(=O)Nc1ccc2c(c1)C(=O)N([C@H](C)CO)C[C@H](C)[C@@H](CN(C)C(=O)Nc1c(C)noc1C)O2 | 7 | 6 | 1 | -1 | 1 | 8
O=C(c1ccc(Cl)c(S(=O)(=O)N2CCCC2)c1)N1CCCC(C(F)(F)F)C1 (stereo not drawn) | -3 | 3 | 2 | 4 | 12 | -2
OCCC1CN(Cc2c(F)cccc2Cl)CCN1C1CCCC1 (stereo not drawn) | 26* | 9 | 1 | -15 | -21 | 3
O=C(C1CCCC1)N1CCCC(Nc2ccc(F)cc2)C1 (stereo not drawn) | 7 | 1 | 0 | -2 | -4 | -2
C=C1c2nc3ccccc3n2C=C(c2ccc(C)cc2)N1c1ccccc1 | 13 | 13 | 3 | 4 | 2 | -5
C=CCn1nc(-c2ccccc2)cc1C(=O)OCC | -13 | -5 | -2 | 5 | 19 | 21*
CC(=O)Nc1ccc(NC(=O)C(C)OC(=O)CNC(=O)c2cccs2)cc1 (stereo not drawn) | -2 | 97* | 0 | -8 | 7 | -32
Nn1c(=O)c2ccccc2n2c(SCc3ccccc3)nnc12 | -17 | 29* | 2 | -4 | 13 | 38*
O=C(CCCN=C1NS(=O)(=O)c2ccccc21)OCC(=O)c1ccccc1 | -11 | 3 | 4 | 7 | 4 | -5
CSc1nc(C)c(C(=O)C[n+]2ccccc2)cc1C#N | -3 | -2 | 0 | -9 | -2 | 10
Cc1ccc(NS(=O)(=O)c2ccc(Br)s2)cc1S(=O)(=O)N1CCOCC1 | 1 | -2 | 3 | 1 | 0 | 1
COCCCNc1nc2ccccc2nc1NS(=O)(=O)c1cccc(Cl)c1 | -7 | -8 | 1 | -2 | 0 | 5

Bioassay records (PubChem BioAssay)
